This is a sample that favours compounds with a hit; in the whole collection about 29% have one here.
Ecoli tolC: E. coli tolC mutant growth inhibition; E. coli BW25113 tolC mutant growth, OD615; growth inhibition, % at 10 µM (by protocol); 2.2% of 65,000 active;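 active = growth inhibition at or above a cutoff equal to the mean over every tested compound plus 3 SD, cut at about 60% in these data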;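 also: growth measured after 20 h incubation at 37 °C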
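Signal: optical density read at 615 nm; Assay system: E. coli ΔtolC::kan strain BW25113; Times: 20 h incubation with compound, 37 °C; Dosing: 10 µM final, single dose.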
E coli WT exp: growth inhibitors of E. coli BW25113 wild type; growth inhibition, % at 100 µM; AID 710; OD600 absorbance; 0.15% of 98,000 active;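 active = growth inhibition above about 50% at one test dose, limit read from the data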;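 also: growth measured after 20 h incubation at 37 °C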
CYP2C9 inhib: human CYP2C9 inhibition. P11712. CYP2C9 Supersomes, luciferin-H conversion, luminescence. inhibition, % at 5 µM. 20% of 96,000 active. AID 777;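 active = blocking of liver enzyme CYP2C9 beyond about 50% at 5 µM, limit read from the data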
Target sequence (P11712 whole entry, looked up): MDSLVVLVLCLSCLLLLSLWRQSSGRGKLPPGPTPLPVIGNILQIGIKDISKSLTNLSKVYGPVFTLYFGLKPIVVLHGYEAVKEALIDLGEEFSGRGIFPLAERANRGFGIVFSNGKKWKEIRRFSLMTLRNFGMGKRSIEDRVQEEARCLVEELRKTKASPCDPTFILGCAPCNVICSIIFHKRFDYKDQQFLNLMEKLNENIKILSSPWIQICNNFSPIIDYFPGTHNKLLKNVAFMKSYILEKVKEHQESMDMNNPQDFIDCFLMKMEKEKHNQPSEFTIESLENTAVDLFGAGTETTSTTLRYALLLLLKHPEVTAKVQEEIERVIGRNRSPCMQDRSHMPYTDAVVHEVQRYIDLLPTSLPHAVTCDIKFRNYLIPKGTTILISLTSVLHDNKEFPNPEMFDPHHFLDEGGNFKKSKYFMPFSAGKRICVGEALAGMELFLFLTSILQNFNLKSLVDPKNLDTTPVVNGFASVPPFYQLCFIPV
CYP2C19 inh: human CYP2C19 inhibition | P33261 | CYP2C19 Supersomes, luciferin-H EGE luminescence, 30 min | 21% of 96,000 active | inhibition, % at 5 µM;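 active = CYP2C19 inhibition above a set limit at 5 µM in the primary screen, cut at about 50% in these data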
CYP2C19 act: activators of human cytochrome P450 2C19; recombinant CYP2C19, luciferin-H EGE luminescence; active compounds read high; 0 = fully inhibited enzyme, 1 = untreated enzyme; activation factor at 5 µM; 96,000 tested, under 10 active;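 active = activation factor of at least 2 at 5 µM in the primary screen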
CYP2C9 activ: activators of human CYP2C9 | recombinant CYP2C9, luciferin-H conversion, luminescence; active compounds read high; factor 1 = untreated enzyme, 0 = blocked | activation factor at 5 µM | 1.4% of 96,000 active | P11712 | AID 1024;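 active = activation factor of 2 or more for CYP2C9 at a 5 µM dose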
Hits are given with their value.

Results for COC(=O)c1ccccc1S(=O)(=O)N(Cc1cc2cc3c(cc2[nH]c1=O)OCO3)C1CCCCC1 ?
Ecoli tolC: inactive; E coli WT exp: inactive; CYP2C9 inhib: inactive; CYP2C19 inh: inactive; CYP2C19 act: inactive; CYP2C9 activ: inactive

Results for O=C(CSc1ccc2ccccc2c1)Nc1ccncc1 ?
E coli WT exp: inactive; CYP2C9 inhib: 95; CYP2C19 inh: 97; CYP2C19 act: inactive; CYP2C9 activ: inactive

Results for CC(C)(C)n1nnnc1C(c1ccccc1F)N1CCN(C2CCCC2)CC1 (stereo not drawn) ?
Ecoli tolC: inactive; E coli WT exp: inactive; CYP2C9 inhib: inactive; CYP2C19 inh: inactive; CYP2C19 act: inactive; CYP2C9 activ: inactive

How did CCOC(=O)Cn1ncc2c(=O)oc3ccccc3c21 do in these assays?
Ecoli tolC: inactive; E coli WT exp: inactive; CYP2C9 inhib: inactive; CYP2C19 inh: inactive; CYP2C19 act: inactive; CYP2C9 activ: inactive

What do the screens show for `CC(C)NC(=O)NC(=O)COc1cccc2c1OC(C)(C)C2`?
Ecoli tolC: inactive; E coli WT exp: inactive; CYP2C9 inhib: inactive; CYP2C19 inh: 92.6; CYP2C19 act: inactive; CYP2C9 activ: inactive

What do the screens show for `Cc1cccc(-n2ncc3c(N(C)C4CCCCC4)ncnc32)c1`?
Ecoli tolC: 94

What do the screens show for `CCN(CC)Cc1nc2c(c(=O)[nH]1)C1(CCCC1)Cc1ccccc1-2`?
E coli WT exp: inactive; CYP2C9 inhib: 87; CYP2C19 inh: inactive; CYP2C19 act: inactive; CYP2C9 activ: inactive

How did CCC(C)NC(=O)CC(NS(=O)(=O)c1ccc(Cl)cc1)c1ccco1 (stereo not drawn) do in these assays?
Ecoli tolC: inactive; E coli WT exp: inactive; CYP2C9 inhib: inactive; CYP2C19 inh: 75; CYP2C19 act: inactive; CYP2C9 activ: inactive

Results for CC12CCC(C(=O)Nc3cc(Cl)ccc3Cl)(C/C1=N\O)C2(C)C (stereo not drawn) ?
E coli WT exp: inactive; CYP2C9 inhib: inactive; CYP2C19 inh: inactive; CYP2C19 act: inactive; CYP2C9 activ: 3.1

Results for COc1cccc(Oc2cnc(N)nc2-c2ccc(OC)cc2O)c1 ?
Ecoli tolC: inactive; E coli WT exp: inactive; CYP2C9 inhib: 79; CYP2C19 inh: 76; CYP2C19 act: inactive; CYP2C9 activ: inactive

How did O=C(Nc1ccc(N2C(=O)C3C4C=CC(C4)C3C2=O)cc1)Nc1cccnc1 (stereo not drawn) do in these assays?
Ecoli tolC: inactive; E coli WT exp: inactive; CYP2C9 inhib: 60; CYP2C19 inh: inactive; CYP2C19 act: inactive; CYP2C9 activ: inactive

How did C#CCN(C#N)c1nc(NCC)nc(NC(C)C)n1 do in these assays?
Ecoli tolC: inactive; E coli WT exp: inactive; CYP2C9 inhib: inactive; CYP2C19 inh: inactive; CYP2C19 act: inactive; CYP2C9 activ: inactive

Results for Cc1nn(C)c(C)c1NS(=O)(=O)c1ccccc1 ?
Ecoli tolC: inactive; E coli WT exp: inactive; CYP2C9 inhib: inactive; CYP2C19 inh: inactive; CYP2C19 act: inactive; CYP2C9 activ: inactive

How did O=C(NC1=NCCS1)c1cc(-c2ccccc2)nn1-c1ccccc1 do in these assays?
Ecoli tolC: inactive; CYP2C9 inhib: inactive; CYP2C19 inh: inactive; CYP2C19 act: inactive; CYP2C9 activ: inactive

How did CCNC(=O)CN(C1CCCCC1)S(=O)(=O)c1ccc(F)cc1 do in these assays?
Ecoli tolC: inactive; E coli WT exp: inactive; CYP2C9 inhib: inactive; CYP2C19 inh: inactive; CYP2C19 act: inactive; CYP2C9 activ: inactive

What do the screens show for `Cc1cc(Cl)c(S(=O)(=O)Nc2ccc3c(c2)OCO3)cc1OCC(=O)NC1CCCCC1`?
E coli WT exp: inactive; CYP2C9 inhib: 62; CYP2C19 inh: 79; CYP2C19 act: inactive; CYP2C9 activ: inactive

Results for CCOC(=O)C1CCCN(Cc2ccccc2C)C1 (stereo not drawn) ?
Ecoli tolC: inactive; E coli WT exp: inactive; CYP2C9 inhib: inactive; CYP2C19 inh: 88; CYP2C19 act: inactive; CYP2C9 activ: inactive

Results for COc1ccc(-c2coc3cc(O)ccc3c2=O)cc1OC ?
Ecoli tolC: inactive; E coli WT exp: inactive; CYP2C9 inhib: inactive; CYP2C19 inh: inactive; CYP2C19 act: inactive; CYP2C9 activ: 2.1

Results for O=C1NC2(CCCCC2)Oc2ccccc21 ?
Ecoli tolC: inactive; E coli WT exp: inactive; CYP2C9 inhib: inactive; CYP2C19 inh: inactive; CYP2C19 act: inactive; CYP2C9 activ: inactive

How did Cc1ccc(CNC(=O)CCS(=O)(=O)c2cc(Br)cc3c2N(C(=O)C2CC2)CC3)o1 do in these assays?
Ecoli tolC: inactive; E coli WT exp: inactive; CYP2C9 inhib: 88.6; CYP2C19 inh: inactive; CYP2C19 act: inactive; CYP2C9 activ: inactive

What do the screens show for `Cc1nnc2c3cnn(-c4ccc(Cl)cc4)c3ncn12`?
Ecoli tolC: inactive; CYP2C9 inhib: inactive; CYP2C19 inh: inactive; CYP2C19 act: inactive; CYP2C9 activ: inactive

How did Cc1ccc(-c2noc(CCC(=O)N3CCCc4ccccc43)n2)cc1 do in these assays?
Ecoli tolC: 92; E coli WT exp: inactive; CYP2C9 inhib: 95; CYP2C19 inh: 85; CYP2C19 act: inactive; CYP2C9 activ: inactive

What do the screens show for `Cc1ccc(/C(O)=C2\C(=O)C(=O)N(CCCN(C)C)C2c2ccccn2)cc1` (stereo not drawn)?
Ecoli tolC: inactive

How did CCOC(=O)N1CCN(Cc2ccccn2)CC1 do in these assays?
Ecoli tolC: inactive; E coli WT exp: inactive; CYP2C9 inhib: inactive; CYP2C19 inh: inactive; CYP2C19 act: inactive; CYP2C9 activ: inactive

How did O=C(CSc1nc2ccccc2c(=O)[nH]1)N1CCN(S(=O)(=O)c2ccccc2)CC1 do in these assays?
E coli WT exp: inactive; CYP2C9 inhib: inactive; CYP2C19 inh: inactive; CYP2C19 act: inactive; CYP2C9 activ: inactive

How did CC(C)(C)c1ccc(C(=O)NNc2cc(N3CCCCC3)nc(N3CCCCC3)n2)cc1 do in these assays?
E coli WT exp: inactive; CYP2C9 inhib: 60.7; CYP2C19 inh: inactive; CYP2C19 act: inactive; CYP2C9 activ: inactive

Results for Cn1nc(C(F)(F)F)cc1C(=O)NC1CCCCCC1 ?
E coli WT exp: inactive; CYP2C9 inhib: inactive; CYP2C19 inh: inactive; CYP2C19 act: inactive; CYP2C9 activ: inactive

How did O=C(NCc1ccco1)c1cccc(F)c1 do in these assays?
Ecoli tolC: inactive; E coli WT exp: inactive; CYP2C9 inhib: inactive; CYP2C19 inh: inactive; CYP2C19 act: inactive; CYP2C9 activ: inactive

Results for O=C(Nc1ccc(Cl)c(C(F)(F)F)c1)c1ccco1 ?
Ecoli tolC: 98; E coli WT exp: inactive; CYP2C9 inhib: inactive; CYP2C19 inh: inactive; CYP2C19 act: inactive; CYP2C9 activ: inactive

How did COc1cccc(NC(=O)c2ccc3c(c2)N(CC(=O)N2CCCCC2)C(=O)C(C)(C)O3)c1 do in these assays?
Ecoli tolC: inactive; E coli WT exp: inactive; CYP2C9 inhib: 64; CYP2C19 inh: inactive; CYP2C19 act: inactive; CYP2C9 activ: inactive

What do the screens show for `COc1ccc(N(CC(=O)N2CCc3ccccc32)S(=O)(=O)c2c(C)nn(C)c2C)cc1`?
E coli WT exp: inactive; CYP2C9 inhib: 59.7; CYP2C19 inh: inactive; CYP2C19 act: inactive; CYP2C9 activ: inactive

Results for O=C(CN1CC(c2ccccc2)CC1=O)OCc1ccccc1F (stereo not drawn) ?
Ecoli tolC: inactive; E coli WT exp: inactive; CYP2C9 inhib: 56; CYP2C19 inh: 88; CYP2C19 act: inactive; CYP2C9 activ: inactive

What do the screens show for `COc1ccc(-c2cc(-c3ccc(OC)cc3)[nH]n2)cc1`?
Ecoli tolC: inactive; E coli WT exp: inactive; CYP2C9 inhib: inactive; CYP2C19 inh: inactive; CYP2C19 act: inactive; CYP2C9 activ: inactive

What do the screens show for `COC(=O)C1CC(=O)N(CCc2c[nH]c3ccccc23)C1` (stereo not drawn)?
E coli WT exp: inactive; CYP2C9 inhib: inactive; CYP2C19 inh: 96.7; CYP2C19 act: inactive; CYP2C9 activ: inactive

High-throughput results deposited in PubChem by several laboratories.
